Source: ChEMBL document CHEMBL1955865, “Synthesis of novel spirooxindole derivatives by one pot multicomponent reaction and their antimicrobial activity” (2012)
Values after ≈ are worked out from the molar mass of the structure shown.

Test system: Klebsiella aerogenes
Assay: Antibacterial activity against Enterobacter aerogenes MTCC 111 at 1000 ug/disc after 24 hrs by disc diffusion assay
Format: functional
Details: MTCC 111, 24 h, read-out: IZ
Summary of the method: (§1)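 Disc diffusion on Mueller Hinton agar. Cultures (about 10^4 CFU/ml) were swabbed on and dried 10 min. Discs loaded at 1000 µg/disc were left 30 min at room temperature for diffusion, with a solvent negative control. Plates were incubated 24 h at 37 °C. Inhibition zones were measured in mm, and the experiment was done twice.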

| SMILES | zone of inhibition at 1000 µg/disc |
| --- | --- |
| CCCCCCN1C(=O)C2(C3=C(CN2C)C(=O)c2ccccc2C3=O)c2ccccc21 (centres undefined) | 13 mm |
| CN1C(=O)C2(C3=C(CN2C)C(=O)c2ccccc2C3=O)c2ccccc21 (centres undefined) | 10 mm |

Test system: Salmonella typhimurium
Assay: Antibacterial activity against Salmonella Typhimurium MTCC 1251 after 24 hrs by two-fold serial dilution method
Format: functional, Salmonella enterica subsp. enterica serovar Typhimurium
Details: Salmonella enterica, MTCC 1251, 24 h
Summary of the method: (§2)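 Bacteria grown in Mueller Hinton broth for 24 h at 37 °C and diluted to about 10^4 CFU/ml. Compound in 2% DMSO was serially diluted two-fold (1000 to 15.62 µg/ml) in medium in 96-well plates and inoculated. Plates were incubated 24 h at 37 °C. 5 µl of broth was spotted onto MHA, and MIC was taken as the lowest concentration with no visible growth on agar.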

| SMILES | MIC |
| --- | --- |
| CCCCCCN1C(=O)C2(C3=C(CN2C)C(=O)c2ccccc2C3=O)c2ccccc21 (centres undefined) | 62.5 µg/mL (≈ 151 µM) |
| CN1C(=O)C2(C3=C(CN2C)C(=O)c2ccccc2C3=O)c2ccccc21 (centres undefined) | 125 µg/mL (≈ 363 µM) |

Test system: Botrytis cinerea
Assay: Antifungal activity against Botrytis cinerea at 1000 ug/disc after 48 hrs by disc diffusion assay
Format: functional
Details: read-out: IZ
Summary of the method: (§3)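 Fungal disc diffusion with inoculum from SDA spores (filamentous) or SDB culture (yeast). Test cultures were swabbed on agar, and discs at 1000 µg/disc were left 30 min at room temperature, with a solvent negative control. Plates were incubated 48 h at 27 °C. Zone of inhibition was measured in mm, and the experiment was repeated twice.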

| SMILES | zone of inhibition at 1000 µg/disc |
| --- | --- |
| CCCCCCN1C(=O)C2(C3=C(CN2C)C(=O)c2ccccc2C3=O)c2ccccc21 (centres undefined) | 10 mm |
| CN1C(=O)C2(C3=C(CN2C)C(=O)c2ccccc2C3=O)c2ccccc21 (centres undefined) | 8 mm |

Test system: Salmonella enterica subsp. enterica serovar Paratyphi B
Assay: Antibacterial activity against Salmonella paratyphi B after 24 hrs by twofold serial dilution method
Format: functional
Details: not given
Summary of the method: (§4)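 Broth microdilution in MHB following the standard bacterial reference method. Compound was dissolved in DMSO (2%) and serially diluted two-fold from 1000 to 15.62 µg/ml in 96-well plates, with an inoculum of about 10^4 CFU/ml. Streptomycin and ciprofloxacin were positive controls. After 24 h at 37 °C, 5 µl of broth was subcultured on MHA. MIC was the lowest concentration without visible growth on agar.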

| SMILES | MIC |
| --- | --- |
| CCCCCCN1C(=O)C2(C3=C(CN2C)C(=O)c2ccccc2C3=O)c2ccccc21 (centres undefined) | 500 µg/mL (≈ 1210 µM) |
| CN1C(=O)C2(C3=C(CN2C)C(=O)c2ccccc2C3=O)c2ccccc21 (centres undefined) | 250 µg/mL (≈ 726 µM) |

Test system: Klebsiella pneumoniae
Assay: Antibacterial activity against Klebsiella pneumoniae MTCC 109 at 1000 ug/disc after 24 hrs by disc diffusion assay
Format: functional
Details: MTCC 109, 24 h, read-out: IZ
Summary of the method: as §1

| SMILES | zone of inhibition at 1000 µg/disc |
| --- | --- |
| CCCCCCN1C(=O)C2(C3=C(CN2C)C(=O)c2ccccc2C3=O)c2ccccc21 (centres undefined) | 10 mm |
| CN1C(=O)C2(C3=C(CN2C)C(=O)c2ccccc2C3=O)c2ccccc21 (centres undefined) | 18 mm |

Test system: Staphylococcus aureus
Assay: Antibacterial activity against methicillin-resistant Staphylococcus aureus after 24 hrs by twofold serial dilution method
Format: functional
Details: not given
Summary of the method: as §4

| SMILES | MIC |
| --- | --- |
| CCCCCCN1C(=O)C2(C3=C(CN2C)C(=O)c2ccccc2C3=O)c2ccccc21 (centres undefined) | 500 µg/mL (≈ 1210 µM) |
| CN1C(=O)C2(C3=C(CN2C)C(=O)c2ccccc2C3=O)c2ccccc21 (centres undefined) | 250 µg/mL (≈ 726 µM) |

Test system: Proteus vulgaris
Assay: Antibacterial activity against Proteus vulgaris MTCC 1771 after 24 hrs by twofold serial dilution method
Format: functional
Details: MTCC 1771, 24 h
Summary of the method: as §2

| SMILES | MIC |
| --- | --- |
| CCCCCCN1C(=O)C2(C3=C(CN2C)C(=O)c2ccccc2C3=O)c2ccccc21 (centres undefined) | 500 µg/mL (≈ 1210 µM) |
| CN1C(=O)C2(C3=C(CN2C)C(=O)c2ccccc2C3=O)c2ccccc21 (centres undefined) | 125 µg/mL (≈ 363 µM) |

Test system: Proteus vulgaris
Assay: Antibacterial activity against Proteus vulgaris MTCC 1771 at 1000 ug/disc after 24 hrs by disc diffusion assay
Format: functional
Details: MTCC 1771, 24 h, read-out: IZ
Summary of the method: as §1

| SMILES | zone of inhibition at 1000 µg/disc |
| --- | --- |
| CCCCCCN1C(=O)C2(C3=C(CN2C)C(=O)c2ccccc2C3=O)c2ccccc21 (centres undefined) | 10 mm |
| CN1C(=O)C2(C3=C(CN2C)C(=O)c2ccccc2C3=O)c2ccccc21 (centres undefined) | 10 mm |

Test system: Candida albicans
Assay: Antifungal activity against Candida albicans MTCC 227 after 48 to 72 hrs by twofold serial dilution method
Format: functional
Details: not given
Summary of the method: (§5)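 Broth two-fold serial dilution, 1000 to 15.62 µg/ml, with compound dissolved in 2% DMSO, in 96-well plates. Filamentous fungal spores came from 10-day SDA slants at 28 °C, and yeast from SDB grown 48 h at 28 °C. Incubation was 48-72 h at 28 °C. MIC was the lowest concentration with no visible fungal growth.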

| SMILES | MIC |
| --- | --- |
| CCCCCCN1C(=O)C2(C3=C(CN2C)C(=O)c2ccccc2C3=O)c2ccccc21 (centres undefined) | 125 µg/mL (≈ 302 µM) |
| CN1C(=O)C2(C3=C(CN2C)C(=O)c2ccccc2C3=O)c2ccccc21 (centres undefined) | 250 µg/mL (≈ 726 µM) |

Test system: Micrococcus luteus
Assay: Antibacterial activity against Micrococcus luteus after 24 hrs by twofold serial dilution method
Format: functional
Details: not given
Summary of the method: as §2

| SMILES | MIC |
| --- | --- |
| CCCCCCN1C(=O)C2(C3=C(CN2C)C(=O)c2ccccc2C3=O)c2ccccc21 (centres undefined) | 250 µg/mL (≈ 603 µM) |
| CN1C(=O)C2(C3=C(CN2C)C(=O)c2ccccc2C3=O)c2ccccc21 (centres undefined) | 125 µg/mL (≈ 363 µM) |

Test system: Staphylococcus aureus
Assay: Antibacterial activity against methicillin-resistant Staphylococcus aureus at 1000 ug/disc after 24 hrs by disc diffusion assay
Format: functional
Details: read-out: IZ
Summary of the method: (§6)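 Disc diffusion on Mueller Hinton agar. Bacteria were grown 24 h at 37 °C in MHB and diluted to about 10^4 CFU/ml, swabbed onto plates and dried 10 min. Discs were loaded at 1000 μg/disc and held 30 min at room temperature for diffusion. Solvent served as negative control. After 24 h at 37 °C, inhibition zones were read in mm; run twice.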

| SMILES | zone of inhibition at 1000 µg/disc |
| --- | --- |
| CCCCCCN1C(=O)C2(C3=C(CN2C)C(=O)c2ccccc2C3=O)c2ccccc21 (centres undefined) | 10 mm |
| CN1C(=O)C2(C3=C(CN2C)C(=O)c2ccccc2C3=O)c2ccccc21 (centres undefined) | 10 mm |

Test system: not listed separately
Assay: Antifungal activity against Malassezia pachydermatis after 48 to 72 hrs by twofold serial dilution method
Format: functional
Details: not given
Summary of the method: as §5

| SMILES | MIC |
| --- | --- |
| CCCCCCN1C(=O)C2(C3=C(CN2C)C(=O)c2ccccc2C3=O)c2ccccc21 (centres undefined) | 250 µg/mL (≈ 603 µM) |
| CN1C(=O)C2(C3=C(CN2C)C(=O)c2ccccc2C3=O)c2ccccc21 (centres undefined) | 125 µg/mL (≈ 363 µM) |

Test system: not listed separately
Assay: Antifungal activity against Malassezia pachydermatis at 1000 ug/disc after 48 hrs by disc diffusion assay
Format: functional
Details: not given
Summary of the method: as §3

| SMILES | inhibition zone (IZ) |
| --- | --- |
| CCCCCCN1C(=O)C2(C3=C(CN2C)C(=O)c2ccccc2C3=O)c2ccccc21 (centres undefined) | 12 mm |
| CN1C(=O)C2(C3=C(CN2C)C(=O)c2ccccc2C3=O)c2ccccc21 (centres undefined) | 11 mm |

Test system: Candida albicans
Assay: Antifungal activity against Candida albicans MTCC 227 at 1000 ug/disc after 48 hrs by disc diffusion assay
Format: functional
Details: MTCC 227, 48 h, read-out: IZ
Summary of the method: as §3

| SMILES | zone of inhibition at 1000 µg/disc |
| --- | --- |
| CCCCCCN1C(=O)C2(C3=C(CN2C)C(=O)c2ccccc2C3=O)c2ccccc21 (centres undefined) | 14 mm |
| CN1C(=O)C2(C3=C(CN2C)C(=O)c2ccccc2C3=O)c2ccccc21 (centres undefined) | 9 mm |

Test system: Micrococcus luteus
Assay: Antibacterial activity against Micrococcus luteus at 1000 ug/disc after 24 hrs by disc diffusion assay
Format: functional
Details: read-out: IZ
Summary of the method: as §1

| SMILES | zone of inhibition at 1000 µg/disc |
| --- | --- |
| CCCCCCN1C(=O)C2(C3=C(CN2C)C(=O)c2ccccc2C3=O)c2ccccc21 (centres undefined) | 10 mm |
| CN1C(=O)C2(C3=C(CN2C)C(=O)c2ccccc2C3=O)c2ccccc21 (centres undefined) | 12 mm |

Test system: Klebsiella aerogenes
Assay: Antibacterial activity against Enterobacter aerogenes MTCC 111 after 24 hrs by twofold serial dilution method
Format: functional
Details: MTCC 111, 24 h
Summary of the method: as §2

| SMILES | MIC |
| --- | --- |
| CCCCCCN1C(=O)C2(C3=C(CN2C)C(=O)c2ccccc2C3=O)c2ccccc21 (centres undefined) | 250 µg/mL (≈ 603 µM) |
| CN1C(=O)C2(C3=C(CN2C)C(=O)c2ccccc2C3=O)c2ccccc21 (centres undefined) | 125 µg/mL (≈ 363 µM) |

Test system: Botrytis cinerea
Assay: Antifungal activity against Botrytis cinerea after 48 to 72 hrs by twofold serial dilution method
Format: functional
Details: not given
Summary of the method: as §5

| SMILES | MIC |
| --- | --- |
| CCCCCCN1C(=O)C2(C3=C(CN2C)C(=O)c2ccccc2C3=O)c2ccccc21 (centres undefined) | 500 µg/mL (≈ 1210 µM) |
| CN1C(=O)C2(C3=C(CN2C)C(=O)c2ccccc2C3=O)c2ccccc21 (centres undefined) | 250 µg/mL (≈ 726 µM) |

Test system: Klebsiella pneumoniae
Assay: Antibacterial activity against Klebsiella pneumoniae MTCC 109 after 24 hrs by twofold serial dilution method
Format: functional
Details: MTCC 109, 24 h
Summary of the method: as §2

| SMILES | MIC |
| --- | --- |
| CCCCCCN1C(=O)C2(C3=C(CN2C)C(=O)c2ccccc2C3=O)c2ccccc21 (centres undefined) | 500 µg/mL (≈ 1210 µM) |
| CN1C(=O)C2(C3=C(CN2C)C(=O)c2ccccc2C3=O)c2ccccc21 (centres undefined) | 31.2 µg/mL (≈ 90.7 µM) |

Test system: Salmonella enterica subsp. enterica serovar Paratyphi B
Assay: Antibacterial activity against Salmonella paratyphi B at 1000 ug/disc after 24 hrs by disc diffusion assay
Format: functional
Details: read-out: IZ
Summary of the method: as §6

| SMILES | zone of inhibition at 1000 µg/disc |
| --- | --- |
| CCCCCCN1C(=O)C2(C3=C(CN2C)C(=O)c2ccccc2C3=O)c2ccccc21 (centres undefined) | 8 mm |
| CN1C(=O)C2(C3=C(CN2C)C(=O)c2ccccc2C3=O)c2ccccc21 (centres undefined) | 11 mm |

Test system: Salmonella typhimurium
Assay: Antibacterial activity against Salmonella Typhimurium MTCC 1251 at 1000 ug/disc after 24 hrs by disc diffusion assay
Format: functional, Salmonella enterica subsp. enterica serovar Typhimurium
Details: Salmonella enterica, MTCC 1251, 24 h; read-out: IZ
Summary of the method: as §1

| SMILES | zone of inhibition at 1000 µg/disc |
| --- | --- |
| CCCCCCN1C(=O)C2(C3=C(CN2C)C(=O)c2ccccc2C3=O)c2ccccc21 (centres undefined) | 16 mm |
| CN1C(=O)C2(C3=C(CN2C)C(=O)c2ccccc2C3=O)c2ccccc21 (centres undefined) | 14 mm |

Test system: Staphylococcus aureus
Assay: Antibacterial activity against Staphylococcus aureus MTCC 96 at 1000 ug/disc after 24 hrs by disc diffusion assay
Format: functional
Details: MTCC 96, 24 h, read-out: IZ
Summary of the method: as §1

| SMILES | zone of inhibition at 1000 µg/disc |
| --- | --- |
| CCCCCCN1C(=O)C2(C3=C(CN2C)C(=O)c2ccccc2C3=O)c2ccccc21 (centres undefined) | 12 mm |
| CN1C(=O)C2(C3=C(CN2C)C(=O)c2ccccc2C3=O)c2ccccc21 (centres undefined) | 13 mm |

Test system: Staphylococcus aureus
Assay: Antibacterial activity against Staphylococcus aureus MTCC 96 after 24 hrs by twofold serial dilution method
Format: functional
Details: MTCC 96, 24 h
Summary of the method: as §2

| SMILES | MIC |
| --- | --- |
| CCCCCCN1C(=O)C2(C3=C(CN2C)C(=O)c2ccccc2C3=O)c2ccccc21 (centres undefined) | 250 µg/mL (≈ 603 µM) |
| CN1C(=O)C2(C3=C(CN2C)C(=O)c2ccccc2C3=O)c2ccccc21 (centres undefined) | 62.5 µg/mL (≈ 181 µM) |
